pIC50: −log10 of the molar value. Each block holds one molecule with its values, some of them ahead of it.
Assays:
[1] = Cytotoxicity against human SF539 cells by MTT assay; format: functional; settings: SF-539
In short: (§1)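 NCI-60 screen: a single-dose 10 μM pre-test, then a five-concentration assay for promoted compounds. GI₅₀ is the concentration giving 50% growth inhibition versus control, taken from concentration-response curves. GI₅₀ values below the lowest concentration were recorded as 10 nM, and values above the range at the top concentration.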

[2] = system: SN12C; experiment: Cytotoxicity against human SN12C cells by MTT assay; format: functional; in short: as §1
[3] = Cytotoxicity against human HOP62 cells by MTT assay; format: functional; settings: HOP-62; in short: as §1
[4] = Cytotoxicity against human UACC62 cells by MTT assay; format: functional; settings: UACC-62; in short: as §1
[5] = target: T1, DNA topoisomerase 1 (Homo sapiens) (UniProt P11387); experiment: Activity at recombinant Top1 (unknown origin) using 3'-[32P]-labeled double-stranded DNA (117 bp) as substrate assessed as induction of DNA cleavage at 0.1 to 100 uM incubated for 20 mins by electrophoretic assay relative to 1 uM camptothecin
T1 sequence (whole entry): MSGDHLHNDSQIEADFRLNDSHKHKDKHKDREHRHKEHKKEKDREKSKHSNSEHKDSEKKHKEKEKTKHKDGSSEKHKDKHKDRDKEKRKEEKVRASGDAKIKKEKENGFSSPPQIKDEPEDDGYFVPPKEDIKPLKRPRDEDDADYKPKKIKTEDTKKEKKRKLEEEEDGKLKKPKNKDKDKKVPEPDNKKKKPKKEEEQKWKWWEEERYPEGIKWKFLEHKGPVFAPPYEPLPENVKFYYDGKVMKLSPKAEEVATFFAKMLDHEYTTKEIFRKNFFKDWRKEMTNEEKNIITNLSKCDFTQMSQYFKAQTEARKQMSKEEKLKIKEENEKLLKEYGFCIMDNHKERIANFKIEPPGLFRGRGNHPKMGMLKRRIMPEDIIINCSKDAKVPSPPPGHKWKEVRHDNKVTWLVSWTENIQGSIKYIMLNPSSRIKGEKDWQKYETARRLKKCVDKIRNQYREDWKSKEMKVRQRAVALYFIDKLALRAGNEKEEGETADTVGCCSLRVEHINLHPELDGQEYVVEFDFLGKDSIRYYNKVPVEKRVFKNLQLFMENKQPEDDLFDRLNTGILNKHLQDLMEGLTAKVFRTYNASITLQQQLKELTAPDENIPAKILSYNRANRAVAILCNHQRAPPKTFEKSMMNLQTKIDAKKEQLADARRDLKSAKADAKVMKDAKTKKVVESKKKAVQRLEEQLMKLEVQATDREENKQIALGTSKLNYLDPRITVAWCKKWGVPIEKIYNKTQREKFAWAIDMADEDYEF

[6] = Cytotoxicity against human OVCAR3 cells by MTT assay; format: functional; settings: OVCAR-3; in short: as §1
[7] = Cytotoxicity against human HCT116 cells by MTT assay; format: functional; settings: HCT-116; in short: as §1
[8] = system: MCF7; experiment: Cytotoxicity against human MCF7 cells by MTT assay; format: functional; in short: as §1
[9] = Cytotoxicity against human DU145 cells by MTT assay; format: functional; settings: DU-145; in short: as §1
[10] = target: Tyrosyl-DNA phosphodiesterase 1 (Homo sapiens, UniProt Q9NUW8); experiment: Inhibition of recombinant TDP1 (unknown origin) using 5'-[32P]-labeled single-stranded DNA oligonucleotide containing 3'-phosphotyrosine (N14Y) as substrate for 15 mins by PAGE assay
Chain of Tyrosyl-DNA phosphodiesterase 1 (Q9NUW8 whole entry): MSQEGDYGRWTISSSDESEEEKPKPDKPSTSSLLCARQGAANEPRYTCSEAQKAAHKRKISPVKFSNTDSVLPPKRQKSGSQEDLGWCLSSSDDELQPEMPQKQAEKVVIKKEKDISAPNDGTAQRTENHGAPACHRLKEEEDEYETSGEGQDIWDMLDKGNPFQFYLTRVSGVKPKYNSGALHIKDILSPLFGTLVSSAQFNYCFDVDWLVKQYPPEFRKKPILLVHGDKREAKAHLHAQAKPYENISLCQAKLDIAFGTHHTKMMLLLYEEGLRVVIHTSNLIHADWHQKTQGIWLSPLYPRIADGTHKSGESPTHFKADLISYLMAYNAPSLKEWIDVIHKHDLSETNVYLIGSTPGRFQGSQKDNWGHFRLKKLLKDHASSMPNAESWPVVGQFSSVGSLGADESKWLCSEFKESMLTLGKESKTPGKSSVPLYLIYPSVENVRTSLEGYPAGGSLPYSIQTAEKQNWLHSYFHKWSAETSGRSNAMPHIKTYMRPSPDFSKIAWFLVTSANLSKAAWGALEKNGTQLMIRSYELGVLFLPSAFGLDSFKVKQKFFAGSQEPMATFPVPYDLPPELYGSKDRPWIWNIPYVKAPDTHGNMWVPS

[11] = target: T2, Tyrosyl-DNA phosphodiesterase 2 (Homo sapiens, UniProt O95551); experiment: Inhibition of recombinant human TDP2 using alpha32P-cordycepin-[…]-labeled 19-mer single-stranded oligonucleotide DNA containing 5'-phosphotyrosine (Y19) for 15 mins by PAGE assay
T2 sequence (O95551 whole entry): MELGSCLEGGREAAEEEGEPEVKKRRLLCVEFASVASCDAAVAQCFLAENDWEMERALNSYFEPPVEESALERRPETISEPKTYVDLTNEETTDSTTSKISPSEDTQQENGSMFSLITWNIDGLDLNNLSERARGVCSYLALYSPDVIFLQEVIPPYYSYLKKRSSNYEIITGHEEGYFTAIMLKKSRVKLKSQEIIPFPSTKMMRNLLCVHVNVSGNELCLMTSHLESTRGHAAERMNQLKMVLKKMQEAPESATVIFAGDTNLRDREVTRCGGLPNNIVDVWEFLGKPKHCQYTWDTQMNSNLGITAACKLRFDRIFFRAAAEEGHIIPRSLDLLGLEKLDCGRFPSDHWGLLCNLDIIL

SMILES: O=C1c2cc3c(cc2-c2c1c1ccc(Cl)cc1c(=O)n2C[C@H](O)[C@H](O)[C@H](O)CO)OCO3
- Activity [5]: 20%

SMILES: O=C1c2cc3c(cc2-c2c1c1cc(F)c(F)cc1c(=O)n2C[C@H](O)CO)OCO3
- GI50 [1]: 29 nM
- GI50 [2]: 33 nM
- GI50 [3]: 22 nM
- GI50 [4]: 15 nM
- Activity [5]: 50%
- GI50 [6]: 224 nM
- GI50 [7]: 37 nM
- GI50 [8]: < 10 nM
- GI50 [9]: 41 nM

SMILES: O=C1c2cc3c(cc2-c2c1c1cc(Cl)c(Cl)cc1c(=O)n2C[C@H](O)CO)OCO3
- GI50 [1]: < 10 nM
- GI50 [2]: < 10 nM
- GI50 [3]: < 10 nM
- GI50 [4]: < 10 nM
- Activity [5]: 50%
- GI50 [6]: 16 nM
- GI50 [7]: < 10 nM
- GI50 [8]: < 10 nM
- GI50 [9]: < 10 nM

SMILES: O=C1c2cc3c(cc2-c2c1c1cc(Cl)c(Cl)cc1c(=O)n2CCCn1ccnc1)OCO3
- GI50 [1]: < 10 nM
- GI50 [2]: < 10 nM
- GI50 [3]: < 10 nM
- GI50 [4]: < 10 nM
- Activity [5]: 20%
- GI50 [6]: 43 nM
- GI50 [7]: < 10 nM
- GI50 [8]: < 10 nM
- GI50 [9]: < 10 nM

SMILES: COc1cc2c3c(n(CCCNCCO)c(=O)c2cc1OC)-c1cc2c(cc1C3=O)OCO2 [LMP-744]
- GI50 [1]: 90 nM
- GI50 [2]: 10 nM
- GI50 [3]: 10 nM
- Activity [5]: 100%
- GI50 [6]: 1500 nM
- GI50 [7]: 150 nM

SMILES: O=C1c2cc3c(cc2-c2c1c1ccc(Cl)cc1c(=O)n2C[C@H](O)CO)OCO3
- GI50 [1]: 25 nM
- GI50 [2]: 27 nM
- GI50 [3]: 22 nM
- GI50 [4]: 12 nM
- Activity [5]: 50%
- GI50 [6]: 62 nM
- GI50 [7]: 20 nM
- GI50 [8]: < 10 nM
- GI50 [9]: 32 nM

More lines, main results first:

- Activity [5]: 100%
SMILES: O=C1c2cc3c(cc2-c2c1c1ccc(F)cc1c(=O)n2C[C@H](O)CO)OCO3
- GI50 [1]: 51 nM
- GI50 [2]: 76 nM
- GI50 [3]: 49 nM
- GI50 [4]: 45 nM
- GI50 [6]: 182 nM
- GI50 [7]: 79 nM
- GI50 [8]: 32 nM
- GI50 [9]: 102 nM

- Activity [5]: 20%
SMILES: O=C1c2cc3c(cc2-c2c1c1ccc(F)cc1c(=O)n2CCCN1CCOCC1)OCO3

- Activity [5]: 20%
SMILES: O=C1c2cc3c(cc2-c2c1c1ccc(Cl)cc1c(=O)n2CCCN1CCOCC1)OCO3

- pIC50 [10]: 5.21
- Activity [5]: 50%
- pIC50 [11]: 5.20
SMILES: O=C1c2cc3c(cc2-c2c1c1ccc(F)cc1c(=O)n2CCCNCCO)OCO3
- GI50 [1]: 41 nM
- GI50 [2]: 107 nM
- GI50 [3]: 36 nM
- GI50 [4]: 28 nM
- GI50 [6]: 76 nM
- GI50 [7]: 19 nM
- GI50 [8]: < 10 nM
- GI50 [9]: 33 nM

- Activity [5]: 50%
SMILES: O=C1c2cc3c(cc2-c2c1c1ccc(F)cc1c(=O)n2C[C@H](O)[C@@H](O)[C@H](O)CO)OCO3
- GI50 [1]: 29 nM
- GI50 [2]: 79 nM
- GI50 [3]: 32 nM
- GI50 [4]: 25 nM
- GI50 [6]: 100 nM
- GI50 [7]: 35 nM
- GI50 [8]: 12 nM
- GI50 [9]: 51 nM

- Activity [5]: 75%
SMILES: O=C1c2cc3c(cc2-c2c1c1ccc(F)cc1c(=O)n2CCCn1ccnc1)OCO3
- GI50 [1]: < 10 nM
- GI50 [2]: < 10 nM
- GI50 [3]: < 10 nM
- GI50 [4]: < 10 nM
- GI50 [6]: 19 nM
- GI50 [7]: < 10 nM
- GI50 [8]: < 10 nM
- GI50 [9]: < 10 nM

- Activity [5]: 50%
SMILES: O=C1c2cc3c(cc2-c2c1c1ccc(Cl)cc1c(=O)n2CCCn1ccnc1)OCO3
- GI50 [1]: < 10 nM
- GI50 [2]: < 10 nM
- GI50 [3]: < 10 nM
- GI50 [4]: < 10 nM
- GI50 [6]: 40 nM
- GI50 [7]: < 10 nM
- GI50 [8]: < 10 nM
- GI50 [9]: < 10 nM

- Activity [5]: 20%
SMILES: O=C1c2cc3c(cc2-c2c1c1cc(F)c(F)cc1c(=O)n2CCCn1ccnc1)OCO3
- GI50 [1]: < 10 nM
- GI50 [2]: < 10 nM
- GI50 [3]: < 10 nM
- GI50 [4]: < 10 nM
- GI50 [6]: 115 nM
- GI50 [7]: < 10 nM
- GI50 [8]: < 10 nM
- GI50 [9]: < 10 nM

- pIC50 [10]: 5.20
- Activity [5]: 75%
- pIC50 [11]: 5.05
SMILES: O=C1c2cc3c(cc2-c2c1c1ccc(Cl)cc1c(=O)n2CCCNCCO)OCO3
- GI50 [1]: 240 nM
- GI50 [2]: 1070 nM
- GI50 [3]: 71 nM
- GI50 [4]: 43 nM
- GI50 [6]: 1320 nM
- GI50 [7]: 105 nM
- GI50 [8]: 18 nM
- GI50 [9]: 59 nM

Source: ChEMBL document CHEMBL3763043, “Synthesis and biological evaluation of new fluorinated and chlorinated indenoisoquinoline topoisomerase I poisons” (Bioorg Med Chem, 2016)
